Laboratory results taken from ChEMBL document CHEMBL1142934, “Molecular modeling of the human P2Y2 receptor and design of a selective agonist, 2'-amino-2'-deoxy-2-thiouridine 5'-triphosphate” (J Med Chem, 2007).

Columns and labels:
Type in all cases: functional, cell-based
P2Y purinoceptor 4 [1] = molecular target: T1, P2Y purinoceptor 4 (Homo sapiens, UniProt P51582); experiment: Antagonistic activity at human recombinant P2Y4 receptor expressed in 1321N1 cells; settings: filed as antagonist
P2Y purinoceptor 6 [2] = molecular target: T2, P2Y purinoceptor 6 (Homo sapiens, UniProt Q15077); experiment: Agonist activity at human recombinant P2Y6 receptor expressed in 1321N1 cells assessed as stimulation of phospholipase C
In short: (§1)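 Human P2Y2, P2Y4 or P2Y6 receptors stably expressed in 1321N1 astrocytoma cells. PLC activation was measured across a concentration range of each nucleotide. Tritiated inositol phosphates formed from a radiolabeled myo-inositol precursor were quantified by a standard ion exchange method. EC50 was the concentration giving 50% of the maximal effect, fitted with a four-parameter logistic equation. Values are mean ± standard error, N = 3.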

P2Y purinoceptor 4 [3] = molecular target: T1, P2Y purinoceptor 4; experiment: Agonist activity at human recombinant P2Y4 receptor expressed in 1321N1 cells assessed as stimulation of phospholipase C; in short: as §1
P2Y purinoceptor 2 = P2Y purinoceptor 2 (Homo sapiens, UniProt P41231); experiment: Agonist activity at human recombinant P2Y2 receptor expressed in 1321N1 cells assessed as stimulation of phospholipase C
In short: as §1, with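 “method.” for “method. EC50 was the concentration giving 50% of the maximal effect, fitted with a four-parameter logistic equation.”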

P2Y purinoceptor 6 [4] = molecular target: T2, P2Y purinoceptor 6; experiment: Agonist activity at human recombinant P2Y6 receptor expressed in 1321N1 cells assessed as intracellular calcium mobilization

T1 sequence (P51582 whole entry): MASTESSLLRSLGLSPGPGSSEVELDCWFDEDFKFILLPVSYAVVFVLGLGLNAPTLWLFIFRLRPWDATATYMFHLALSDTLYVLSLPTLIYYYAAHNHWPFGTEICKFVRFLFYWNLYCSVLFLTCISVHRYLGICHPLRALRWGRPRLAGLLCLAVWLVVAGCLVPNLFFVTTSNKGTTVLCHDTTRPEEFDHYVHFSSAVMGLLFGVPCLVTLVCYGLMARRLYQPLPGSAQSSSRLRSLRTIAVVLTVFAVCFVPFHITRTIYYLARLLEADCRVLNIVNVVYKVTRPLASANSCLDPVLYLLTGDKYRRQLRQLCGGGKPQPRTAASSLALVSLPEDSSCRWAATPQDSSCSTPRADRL
Sequence of P2Y purinoceptor 2 (P41231 whole entry): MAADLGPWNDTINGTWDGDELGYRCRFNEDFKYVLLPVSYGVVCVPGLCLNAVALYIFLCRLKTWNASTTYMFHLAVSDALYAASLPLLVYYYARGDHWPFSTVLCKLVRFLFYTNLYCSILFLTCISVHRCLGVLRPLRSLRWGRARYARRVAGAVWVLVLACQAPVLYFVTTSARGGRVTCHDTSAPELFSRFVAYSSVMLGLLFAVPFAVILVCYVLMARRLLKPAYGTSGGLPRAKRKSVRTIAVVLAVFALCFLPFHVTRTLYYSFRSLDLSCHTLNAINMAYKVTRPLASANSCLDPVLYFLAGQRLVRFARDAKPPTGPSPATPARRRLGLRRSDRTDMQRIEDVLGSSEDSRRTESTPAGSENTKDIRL
T2 sequence (Q15077 whole entry): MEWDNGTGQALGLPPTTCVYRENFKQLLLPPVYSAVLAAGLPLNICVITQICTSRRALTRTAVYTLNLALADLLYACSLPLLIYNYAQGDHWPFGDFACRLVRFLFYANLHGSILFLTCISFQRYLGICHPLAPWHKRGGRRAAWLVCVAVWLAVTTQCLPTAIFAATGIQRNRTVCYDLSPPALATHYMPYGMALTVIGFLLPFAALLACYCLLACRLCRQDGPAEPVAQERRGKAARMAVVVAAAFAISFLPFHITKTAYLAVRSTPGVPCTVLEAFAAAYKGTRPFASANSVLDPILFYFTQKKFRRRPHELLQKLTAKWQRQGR

Compound | EC50 (P2Y purinoceptor 6 [2]) | EC50 (P2Y purinoceptor 4 [3]) | EC50 (P2Y purinoceptor 2) | other results
Nc1ncnc2c1ncn2[C@@H]1O[C@H](COP(=O)(O)OP(=O)(O)OP(=O)(O)O)[C@@H](O)[C@H]1O | – | – | – | Activity (P2Y purinoceptor 4 [1]): Antagonist; Kb (P2Y purinoceptor 4 [1]): 708 nM
N[C@@H]1[C@H](O)[C@@H](COP(=O)(O)OP(=O)(O)OP(=O)(O)O)O[C@H]1n1ccc(=O)[nH]c1=S | > 10000 nM | 2.4 µM (agonist) | 8 nM (agonist) | –
Nc1ccn([C@H]2C[C@H](O)[C@@H](COP(=O)(O)OP(=O)(O)OP(=O)(O)OP(=O)(O)OC[C@H]3O[C@@H](n4ccc(=O)[nH]c4=O)[C@H](O)[C@@H]3O)O2)c(=O)n1 [DENUFOSOL] | – | – | 270 nM (agonist) | –
O=c1ccn([C@@H]2O[C@H](COP(=O)(O)OP(=O)(O)OP(=O)(O)S)[C@@H](O)[C@H]2O)c(=O)[nH]1 (some centres not stated) | – | – | 240 nM (agonist) | –
O=c1ccn([C@@H]2O[C@H](COP(=O)(O)OP(=O)(O)OP(=O)(O)O)[C@@H](O)[C@H]2O)c(=O)[nH]1 [URIDINE TRIPHOSPHATE] | – | 0.073 µM (agonist) | 49 nM (agonist) | EC50 (P2Y purinoceptor 6 [4]): > 10 µM (agonist)
Nc1cn([C@@H]2O[C@H](COP(=O)(O)OP(=O)(O)OP(=O)(O)O)[C@@H](O)[C@H]2O)c(=O)[nH]c1=O | 333 nM (agonist) | – | 5600 nM (agonist) | –
O=c1ccn([C@@H]2O[C@H](COP(=O)(O)OP(=O)(O)OP(=O)(O)OP(=O)(O)OC[C@H]3O[C@@H](n4ccc(=O)[nH]c4=O)[C@H](O)[C@@H]3O)[C@@H](O)[C@H]2O)c(=O)[nH]1 [DIQUAFOSOL] | – | – | – | EC50 (P2Y purinoceptor 6 [4]): 20 µM (agonist)
O=c1[nH]c(=O)n([C@@H]2O[C@H](COP(=O)(O)OP(=O)(O)OP(=O)(O)O)[C@@H](O)[C@H]2O)cc1I | – | – | 830 nM (agonist) | –
O=C(N[C@@H]1[C@H](O)[C@@H](COP(=O)(O)OP(=O)(O)OP(=O)(O)O)O[C@H]1n1ccc(=O)[nH]c1=S)C(F)(F)F | – | 8.3 µM (agonist) | 470 nM (agonist) | –
Cc1cn([C@@H]2O[C@H](COP(=O)(O)OP(=O)(O)OP(=O)(O)O)[C@@H](O)[C@H]2O)c(=O)[nH]c1=O [THYMIDINE_TRIPHOSPHATE] | 140 nM (agonist) | 3.9 µM (agonist) | 480 nM (agonist) | –
CO[C@@H]1[C@H](O)[C@@H](COP(=O)(O)OP(=O)(O)OP(=O)(O)O)O[C@H]1n1ccc(=O)[nH]c1=O | – | – | 14300 nM (agonist) | –
O=c1ccn([C@@H]2O[C@H](COP(=O)(O)OP(=O)(O)OP(=O)(O)OP(=O)(O)OC[C@H]3OC(O)[C@H](O)[C@@H]3O)[C@@H](O)[C@H]2O)c(=O)[nH]1 (some centres not stated) | – | – | 1880 nM (agonist) | –
O=c1ccn([C@H]2C[C@H](O)[C@@H](COP(=O)(O)OP(=O)(O)OP(=O)(O)O)O2)c(=O)[nH]1 | – | – | 1080 nM (agonist) | –
N[C@@H]1[C@H](O)[C@@H](COP(=O)(O)OP(=O)(O)OP(=O)(O)O)O[C@H]1n1ccc(=O)[nH]c1=O | > 100000 nM | 1.2 µM (agonist) | 62 nM (agonist) | –
[N-]=[N+]=Nc1cn([C@@H]2O[C@H](COP(=O)(O)OP(=O)(O)OP(=O)(O)O)[C@@H](O)[C@H]2O)c(=O)[nH]c1=O | 467 nM (agonist) | – | 1800 nM (agonist) | –
O=c1ccn([C@@H]2O[C@H](COP(=O)(O)OP(=O)(O)OP(=O)(O)O)[C@@H](O)[C@H]2O)c(=S)[nH]1 | 1500 nM (agonist) | 0.35 µM (agonist) | 35 nM (agonist) | –
CC(=O)N[C@@H]1[C@H](O)[C@@H](COP(=O)(O)OP(=O)(O)OP(=O)(O)O)O[C@H]1n1ccc(=O)[nH]c1=S | – | – | 6500 nM (agonist) | –
O=c1[nH]c(=O)n([C@@H]2O[C@H](COP(=O)(O)OP(=O)(O)OP(=O)(O)O)[C@@H](O)[C@H]2O)cc1Br | – | – | 750 nM (agonist) | –
